Columns and labels:
[1] = target: Beta-2 adrenergic receptor (Canis lupus familiaris) (UniProt P54833)
Rattus norvegicus [2] = experiment: Compound was tested for oral salidiuretic activity (control/drug treatment value) in rats expressed in Na+, mequiv/6 h at a dose of 128 mg/kg; 0.102/0.380; format: functional, Urine
[3] = target: Beta-1 adrenergic receptor (Homo sapiens) (UniProt P08588); settings: Canis lupus familiaris
Rattus norvegicus [4] = experiment: Compound was tested for oral salidiuretic activity (control/drug treatment value) in rats expressed as urinary output. at a dose of 128 mg/kg; 7.87/8.70; format: functional, Urine
Rattus norvegicus [5] = experiment: Compound was tested for oral salidiuretic activity (control/drug treatment value) in rats expressed in Na+, mequiv/6 h at a dose of 128 mg/kg; 0.177/0.304; format: functional, Urine
Rattus norvegicus [6] = experiment: Compound was tested for oral salidiuretic activity (control/drug treatment value) in rats expressed as urinary output. at a dose of 64 mg/kg; 10.33/9.33; format: functional, Urine
Rattus norvegicus [7] = experiment: Compound was tested for oral salidiuretic activity (control/drug treatment value) in rats expressed in Na+, mequiv/6 hr at a dose of 64 mg/kg; 0.140/0.355; format: functional, Urine
Rattus norvegicus [8] = experiment: Compound was tested for oral salidiuretic activity (control/drug treatment value) in rats expressed as urinary output. at a dose of 128 mg/kg; 8.42/10.18; format: functional, Urine
Rattus norvegicus [9] = experiment: Compound was tested for oral salidiuretic activity (control/drug treatment value) in rats expressed in Na+, mequiv/6 hr at a dose of 128 mg/kg; 0.186/0.853; format: functional, Urine
Rattus norvegicus [10] = experiment: Compound was tested for oral salidiuretic activity (control/drug treatment value) in rats expressed in Na+, mequiv/6 hr at a dose of 128 mg/kg; 0.201/1.197; format: functional, Urine
Rattus norvegicus [11] = experiment: Compound was tested for oral salidiuretic activity (control/drug treatment value) in rats expressed as urinary output. at a dose of 128 mg/kg; 7.33/13.83; format: functional, Urine
Rattus norvegicus [12] = experiment: Compound was tested for oral salidiuretic activity (control/drug treatment value) in rats expressed in Na+, mequiv/6 hr at a dose of 32 mg/kg; 0.207/0.626; format: functional, Urine
Rattus norvegicus [13] = experiment: Compound was tested for oral salidiuretic activity (control/drug treatment value) in rats expressed in Na+, mequiv/6 hr at a dose of 128 mg/kg;. 207/1.364; format: functional, Urine
Rattus norvegicus [14] = experiment: Compound was tested for oral salidiuretic activity (control/drug treatment value) in rats expressed as urinary output. at a dose of 32 mg/kg at 0-2h; 7.42/9.64; format: functional, Urine
Rattus norvegicus [15] = experiment: Compound was tested for oral salidiuretic activity (control/drug treatment value) in rats expressed as urinary output. at a dose of 32 mg/kg; 6.42/9.83; format: functional, Urine
[16] = target: Beta-1 adrenergic receptor (Homo sapiens) (UniProt P08588); experiment: Compound was tested for beta-1 adrenergic receptor blocking activity in dogs; settings: Canis lupus familiaris; target entry is the homologue from another species
Rattus norvegicus [17] = experiment: Compound was tested for oral salidiuretic activity (control/drug treatment value) in rats expressed as urinary output. at a dose of 128 mg/kg; 6.42/15.08; format: functional, Urine
[18] = target: Beta-2 adrenergic receptor (Rattus norvegicus) (UniProt P10608); experiment: The compound was tested for beta-2 adrenergic receptor blocking activity in conscious rats after 1 hr
Sequence of Beta-2 adrenergic receptor (Rattus norvegicus) (P10608 whole entry, looked up): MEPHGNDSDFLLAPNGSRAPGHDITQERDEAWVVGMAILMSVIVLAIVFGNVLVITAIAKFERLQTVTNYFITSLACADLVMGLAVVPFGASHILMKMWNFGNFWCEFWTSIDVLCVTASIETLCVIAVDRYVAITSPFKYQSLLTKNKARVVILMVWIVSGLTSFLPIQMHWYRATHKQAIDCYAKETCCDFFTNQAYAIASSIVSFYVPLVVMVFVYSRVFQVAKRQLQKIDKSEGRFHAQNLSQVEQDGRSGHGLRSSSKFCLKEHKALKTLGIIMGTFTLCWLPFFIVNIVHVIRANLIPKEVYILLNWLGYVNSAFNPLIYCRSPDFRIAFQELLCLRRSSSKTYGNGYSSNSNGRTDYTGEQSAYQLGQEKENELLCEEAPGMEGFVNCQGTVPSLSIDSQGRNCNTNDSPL

Rattus norvegicus [19] = experiment: Compound was tested for oral salidiuretic activity (control/drug treatment value) in rats expressed in Na+, mequiv/6 hr at a dose of 64 mg/kg; 0.207/0.766; format: functional, Urine
Rattus norvegicus [20] = experiment: Compound was tested for oral salidiuretic activity (control/drug treatment value) in rats expressed as urinary output. at a dose of 16 mg/kg; 6.42/9; format: functional, Urine
Rattus norvegicus [21] = experiment: Compound was tested for oral salidiuretic activity (control/drug treatment value) in rats expressed as urinary output. at a dose of 64 mg/kg; 6.42/11.25; format: functional, Urine
Rattus norvegicus [22] = experiment: Compound was tested for oral salidiuretic activity (control/drug treatment value) in rats expressed in Na+, mequiv/6 hr at a dose of 32 mg/kg; 0.259/0.680; format: functional, Urine
Rattus norvegicus [23] = experiment: Compound was tested for oral salidiuretic activity (control/drug treatment value) in rats expressed as urinary output. at a dose of 32 mg/kg at 0-6 h; 9.99/13.01; format: functional, Urine
[24] = target: Beta-1 adrenergic receptor (Homo sapiens) (UniProt P08588); experiment: Compound was tested for beta-1 adrenergic receptor blocking activity in conscious rats after 5 hr; settings: Rattus norvegicus; target entry is the homologue from another species
Rattus norvegicus [25] = experiment: Compound was tested for oral salidiuretic activity (control/drug treatment value) in rats expressed as urinary output. at a dose of 32 mg/kg at 0-4 h; 9.02/11.67; format: functional, Urine
[26] = target: Beta-1 adrenergic receptor (Homo sapiens) (UniProt P08588); experiment: Compound was tested for beta-1 adrenergic receptor blocking activity in conscious rats after 1 hr; settings: Rattus norvegicus; target entry is the homologue from another species
[27] = target: Beta-2 adrenergic receptor (Canis lupus familiaris) (UniProt P54833); experiment: The compound was tested for beta-2 adrenergic receptor blocking activity in dogs
Outline: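 In two dogs, drugs were injected via a cannulated saphenous vein, with increasing doses given every 30 min and each animal used once per substance. Isoproterenol-induced changes in diastolic arterial pressure after each dose were compared with isoproterenol control responses to calculate percent blockade. ID50 (50% inhibition) was estimated from the dose-response curve.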

Rattus norvegicus [28] = experiment: Compound was tested for oral salidiuretic activity (control/drug treatment value) in rats expressed in Na+, mequiv/6 hr at a dose of 16 mg/kg; 0.207/0.554; format: functional, Urine
Rattus norvegicus [29] = experiment: Compound was tested for oral salidiuretic activity (control/drug treatment value) in rats expressed in Na+, mequiv/6 h at a dose of 128 mg/kg; 0.210/0.796; format: functional, Urine
Rattus norvegicus [30] = experiment: Compound was tested for oral salidiuretic activity (control/drug treatment value) in rats expressed as urinary output. at a dose of 128 mg/kg; 7.33/10.83; format: functional, Urine
Rattus norvegicus [31] = experiment: Compound was tested for oral salidiuretic activity (control/drug treatment value) in rats expressed as urinary output. at a dose of 128 mg/kg; 6.50/8.47; format: functional, Urine
Rattus norvegicus [32] = experiment: Compound was tested for oral salidiuretic activity (control/drug treatment value) in rats expressed in Na+, mequiv/6 hr at a dose of 128 mg/kg; 0.144/0.470; format: functional, Urine
Rattus norvegicus [33] = experiment: Compound was tested for oral salidiuretic activity (control/drug treatment value) in rats expressed as urinary output. at a dose of 32 mg/kg; 10.33/10.08; format: functional, Urine
Rattus norvegicus [34] = experiment: Compound was tested for oral salidiuretic activity (control/drug treatment value) in rats expressed in Na+, mequiv/6 hr at a dose of 32 mg/kg; 0.140/0.417; format: functional, Urine

Sequence of Beta-2 adrenergic receptor (Canis lupus familiaris) (P54833 whole entry, looked up): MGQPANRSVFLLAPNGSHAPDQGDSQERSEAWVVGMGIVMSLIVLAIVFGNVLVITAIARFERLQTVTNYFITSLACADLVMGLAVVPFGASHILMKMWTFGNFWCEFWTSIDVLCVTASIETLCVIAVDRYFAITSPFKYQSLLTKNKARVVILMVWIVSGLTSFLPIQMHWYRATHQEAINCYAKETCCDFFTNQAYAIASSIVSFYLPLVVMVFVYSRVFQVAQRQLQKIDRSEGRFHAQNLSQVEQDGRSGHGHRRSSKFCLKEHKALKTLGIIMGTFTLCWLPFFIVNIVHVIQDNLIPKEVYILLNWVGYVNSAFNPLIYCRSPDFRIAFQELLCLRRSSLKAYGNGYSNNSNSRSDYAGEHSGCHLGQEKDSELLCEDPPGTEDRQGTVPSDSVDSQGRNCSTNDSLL
Sequence of Beta-1 adrenergic receptor (Homo sapiens) (P08588 whole entry, looked up): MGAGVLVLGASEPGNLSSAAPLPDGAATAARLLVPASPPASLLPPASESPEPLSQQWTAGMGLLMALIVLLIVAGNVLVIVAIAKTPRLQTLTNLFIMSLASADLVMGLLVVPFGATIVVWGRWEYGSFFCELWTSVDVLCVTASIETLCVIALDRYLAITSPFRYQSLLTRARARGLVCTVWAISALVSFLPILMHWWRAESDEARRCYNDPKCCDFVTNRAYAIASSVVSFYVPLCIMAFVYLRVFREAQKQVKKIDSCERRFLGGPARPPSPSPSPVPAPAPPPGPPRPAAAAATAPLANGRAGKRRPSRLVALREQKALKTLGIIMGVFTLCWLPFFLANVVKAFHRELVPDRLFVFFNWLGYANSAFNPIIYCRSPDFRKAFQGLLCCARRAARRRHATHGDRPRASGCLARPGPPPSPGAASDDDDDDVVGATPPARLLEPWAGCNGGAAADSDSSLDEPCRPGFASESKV

CC(C)(C)NCC(O)COc1ccc(NC(=O)c2cccs2)cc1C#N (stereo unspecified)
ID50 [1]: 0.55 mg/kg | Activity (Rattus norvegicus [2]): 0.102 | ID50 [3]: 0.022 mg/kg

CC(=O)c1cc(NC(=O)c2cccs2)ccc1OCC(O)CNC(C)C (stereo unspecified)
Activity (Rattus norvegicus [4]): 7.87 mL | Activity (Rattus norvegicus [5]): 0.177 | ID50 [1]: > 1 mg/kg | ID50 [3]: 0.45 mg/kg

CC(C)(C)NCC(O)COc1ccc(NC(=O)c2cccs2)cc1Cl (stereo unspecified)
ID50 [1]: 0.4 mg/kg | Activity (Rattus norvegicus [6]): 10.33 mL | ID50 [3]: 0.014 mg/kg | Activity (Rattus norvegicus [7]): 0.14

CCOC(=O)c1cc(NC(=O)c2ccsc2)ccc1OCC(O)CNC(C)(C)C (stereo unspecified)
ID50 [1]: > 1 mg/kg | Activity (Rattus norvegicus [8]): 8.42 mL | Activity (Rattus norvegicus [9]): 0.186 | ID50 [3]: 0.06 mg/kg

CC(C)OC(=O)c1cc(NC(=O)c2cccs2)ccc1OCC(O)CNC(C)(C)C (stereo unspecified)
ID50 [1]: > 1 mg/kg | Activity (Rattus norvegicus [10]): 0.21 | Activity (Rattus norvegicus [11]): 7.33 mL | ID50 [3]: 0.32 mg/kg

CCOC(=O)c1cc(NC(=O)c2cccs2)ccc1OCC(O)CNC(C)(C)C (stereo unspecified) [TIENOXOLOL]
Activity (Rattus norvegicus [12]): 0.207 | Activity (Rattus norvegicus [13]): 0.207 | Activity (Rattus norvegicus [14]): 7.42 mL | treated urinary output (Rattus norvegicus [15]): 9.83 mL | ID50 [16]: 0.065 mg/kg | Activity (Rattus norvegicus [17]): 6.42 mL | ED50 [18]: 1.33 µg/kg | Activity (Rattus norvegicus [19]): 0.207 | treated urinary output (Rattus norvegicus [20]): 9 mL | treated urinary output (Rattus norvegicus [21]): 11.2 mL | Activity (Rattus norvegicus [22]): 0.259 | Activity (Rattus norvegicus [23]): 9.99 mL | ED50 [24]: 1.79 µg/kg | Activity (Rattus norvegicus [25]): 9.02 mL | ED50 [26]: 1.76 µg/kg | ID50 [27]: > 1 mg/kg | Activity (Rattus norvegicus [28]): 0.207

CCCOC(=O)c1cc(NC(=O)c2cccs2)ccc1OCC(O)CNC(C)C (stereo unspecified)
Activity (Rattus norvegicus [29]): 0.21 | Activity (Rattus norvegicus [30]): 7.33 mL

CCOC(=O)c1cc(NC(=O)c2ccsc2)ccc1OCC(O)CNC(C)C (stereo unspecified)
ID50 [1]: > 1 mg/kg | treated urinary output (Rattus norvegicus [31]): 8.47 mL | ID50 [3]: 0.19 mg/kg | Activity (Rattus norvegicus [32]): 0.144

CC(C)NCC(O)COc1ccc(NC(=O)c2cccs2)cc1Cl (stereo unspecified)
ID50 [1]: > 1 mg/kg | Activity (Rattus norvegicus [33]): 10.33 mL | ID50 [3]: 0.17 mg/kg | Activity (Rattus norvegicus [34]): 0.14
